The record followed here is ChEMBL document CHEMBL1137451, “Synthesis and evaluation of antifungal properties of a series of the novel 2-amino-5-oxo-4-phenyl-5,6,7,8-tetrahydroquinoline-3-carbonitrile and its analogues” (Bioorg Med Chem, 2007).

Assay [1] deals with Fusarium oxysporum. The assay can be described thus: Antifungal activity against Fusarium oxysporum 1 at 60 ug/disc after 24 hrs by disc diffusion method. It is filed as functional. The following applies: read-out: IZ. The method in brief: (§1)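 Yeast suspensions (C. albicans strains 1, 2) and mycelial suspensions (F. oxysporum strains 1, 2; Mucor sp.) spread on YPG (0.3% yeast extract, 0.5% peptone, 1% glucose) or PDA agar. Compound applied on filter-paper discs at the stated amount; 28 °C, 24 h. Read-out is inhibition zone diameter. Controls: 50% v/v DMSO vehicle, cycloheximide, amphotericin B.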
(In agar diffusion tests the substance spreads into inoculated agar from a disc or well.)

In assay [2] the test system is Candida albicans. The assay is described as follows: Antifungal activity against Candida albicans 1 at 100 ug/disc after 24 hrs by disc diffusion method. The following applies: read-out: IZ. It is filed as functional. The method in brief:
as §1

Assay [3] relates to Fusarium oxysporum. The assay can be described thus: Antifungal activity against Fusarium oxysporum 2 at 100 ug/disc after 24 hrs by disc diffusion method. It is filed as functional. The note with it: read-out: IZ. The method in brief:
as §1

For assay [4], the system named is Benjaminiella poitrasii. The assay can be described thus: Inhibition of Benjaminiella poitrasii chitin synthase at 4 ug/mL. In a few lines:
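Chitin synthase from Benjaminiella poitrasii measured with and without compound at 4 µg/ml, using a non-radioactive chitin synthase assay. Nikkomycin Z used as reference.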

Assay [5] concerns Candida albicans. The assay is described as follows: Antifungal activity against Candida albicans 1 at 40 ug/disc after 24 hrs by disc diffusion method. The note with it: for zone of inhibition at 40 µg/disc: read-out: IZ. It is filed as functional. In a few lines: as §1
Assay [6] relates to Mucor. The assay is described as follows: Antifungal activity against Mucor at 60 ug/disc after 24 hrs by disc diffusion method. The assay is classed as functional. The following applies: for zone of inhibition at 60 µg/disc: read-out: IZ. In a few lines: as §1
Assay [7] has as its system Candida albicans. The assay is described as follows: Antifungal activity against Candida albicans 1 at 60 ug/disc after 24 hrs by disc diffusion method. It is filed as functional. The following applies: for zone of inhibition at 60 µg/disc: read-out: IZ. The method in brief:
as §1

Assay [8] concerns Mucor. The assay can be described thus: Antifungal activity against Mucor at 40 ug/disc after 24 hrs by disc diffusion method. It is filed as functional. The method in brief: as §1
The subject of assay [9] is Candida albicans. The assay can be described thus: Antifungal activity against Candida albicans 2 after 24 hrs by disc diffusion method. The assay is classed as functional. In a few lines: (§2)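 Disc diffusion on Candida albicans strains 1 and 2 (yeast suspension), Fusarium oxysporum strains 1 and 2 and Mucor sp. (mycelial suspension), spread on YPG or PDA agar. Compound at graded amounts per filter-paper disc, 28 °C for 24 h. MIC taken as the lowest amount giving a 2 mm inhibition zone. Controls: 50% v/v DMSO vehicle, cycloheximide, amphotericin B.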

The test system of assay [10] is Mucor. The assay can be described thus: Antifungal activity against Mucor at after 24 hrs by disc diffusion method. The assay is classed as functional. In a few lines:
as §2

The test system of assay [11] is Fusarium oxysporum. The assay can be described thus: Antifungal activity against Fusarium oxysporum 2 after 24 hrs by disc diffusion method. The assay is classed as functional. The method in brief:
as §2

The test system of assay [12] is Benjaminiella poitrasii. The assay can be described thus: Inhibition of yeast hypha transition at 20 ug/mL after 4 hrs.
The subject of assay [13] is Candida albicans. The assay can be described thus: Antifungal activity against Candida albicans 2 at 60 ug/disc after 24 hrs by disc diffusion method. The assay is classed as functional. The note with it: for zone of inhibition at 60 µg/disc: read-out: IZ. In a few lines: as §1
The subject of assay [14] is Candida albicans. The assay can be described thus: Antifungal activity against Candida albicans 1 after 24 hrs by disc diffusion method. It is filed as functional. In a few lines:
as §2

Assay [15] concerns Candida albicans. The assay is described as follows: Antifungal activity against Candida albicans 2 at 100 ug/disc after 24 hrs by disc diffusion method. The assay is classed as functional. The following applies: read-out: IZ. The method in brief:
as §1

Assay [16] relates to Fusarium oxysporum. The assay can be described thus: Antifungal activity against Fusarium oxysporum 1 at 100 ug/disc after 24 hrs by disc diffusion method. The assay is classed as functional. The note with it: read-out: IZ. In a few lines:
as §1

Assay [17] concerns Fusarium oxysporum. The assay is described as follows: Antifungal activity against Fusarium oxysporum 1 after 24 hrs by disc diffusion method. The assay is classed as functional. In a few lines:
as §2

For assay [18], the system named is Candida albicans. The assay is described as follows: Antifungal activity against Candida albicans 2 at 40 ug/disc after 24 hrs by disc diffusion method. It is filed as functional. The following applies: for zone of inhibition at 40 µg/disc: read-out: IZ. In a few lines: as §1
Assay [19] concerns Fusarium oxysporum. The assay can be described thus: Antifungal activity against Fusarium oxysporum 1 at 40 ug/disc after 24 hrs by disc diffusion method. The following applies: for zone of inhibition at 40 µg/disc: read-out: IZ. The assay is classed as functional. In a few lines:
as §1

The subject of assay [20] is Fusarium oxysporum. The assay can be described thus: Antifungal activity against Fusarium oxysporum 2 at 60 ug/disc after 24 hrs by disc diffusion method. It is filed as functional. The note with it: read-out: IZ. In a few lines: as §1
Assay [21] has as its system Fusarium oxysporum. The assay is described as follows: Antifungal activity against Fusarium oxysporum 2 at 40 ug/disc after 24 hrs by disc diffusion method. The assay is classed as functional. The following applies: for zone of inhibition at 40 µg/disc: read-out: IZ. The method in brief:
as §1

Assay [22] deals with Mucor. The assay can be described thus: Antifungal activity against Mucor at 100 ug/disc after 24 hrs by disc diffusion method. It is filed as functional. The following applies: for zone of inhibition at 100 µg/disc: read-out: IZ. The method in brief:
as §1

The source made the active and inactive calls. The calls are words filed in the database; no cut-off is given here.

In general, inhibition refers to the change of the read-out against control, counted positive when it falls. Read a high inhibition as strong suppression. Turning to `CC(=O)N(C(C)=O)c1nc2c(c(-c3ccc(C)cc3)c1C#N)C(=O)CCC2`, the zone of inhibition at 60 µg/disc in [1] was determined as 2 mm; in [6], 7 mm; in assay [7], 4 mm; in assay [13] it was 4 mm; in [20], 2 mm. Further, the zone of inhibition at 100 µg/disc in [2] came to 6 mm; in assay [3], 4 mm; in assay [15], 6 mm; in assay [16], 4 mm; in assay [22] it was 10 mm. In assay [4], this compound registered an inhibition of 61%. The outcome in assay [5], in assay [18], in assay [19] and in assay [21] was inactive. Besides, the zone of inhibition at 40 µg/disc in assay [8] (read-out: IZ) amounted to 3 mm. The MIC in assay [9] came out at 60 µg/disc; in assay [10], 40 µg/disc; in assay [11] it was 60 µg/disc; in assay [14], 60 µg/disc; in assay [17], 60 µg/disc. In assay [12], this compound came in with an inhibition at 20 µg/mL of 90%.
Consider `N#Cc1c(N)nc2c(c1-c1ccccc1Cl)C(=O)CCC2`, for which the zone of inhibition at 60 µg/disc worked out at 3 mm in assay [1]; 7 mm in assay [6]; 2 mm in assay [7]; 2 mm in [13]; 3 mm in assay [20]. Besides, the zone of inhibition at 100 µg/disc in assay [2] is 4 mm; in assay [3], 6 mm; in assay [15], 4 mm; in [16] it was 6 mm; in assay [22], 10 mm. The compound further displayed an inhibition in [4] of 86%. For the same compound, the outcome in [5], in assay [8] and in assay [18] was inactive. For the same compound, the MIC in assay [9] amounted to 60 µg/disc; in [10], 60 µg/disc; in assay [11], 40 µg/disc; in assay [14] it was 60 µg/disc; in assay [17], 40 µg/disc. In addition, testing at 20 µg/mL in assay [12] gave an inhibition of 95%. The zone of inhibition at 40 µg/disc in assay [19] and in [21] was 2 mm throughout.
As to `N#Cc1c(N)nc2c(c1-c1ccc(F)cc1)C(=O)CCC2`, the zone of inhibition at 60 µg/disc in assay [1] is 3 mm; in assay [6], 9 mm; in assay [7], 4 mm; in assay [13], 4 mm; in assay [20] it was 3 mm. Further, the zone of inhibition at 100 µg/disc in [2] was found to be 6 mm; in assay [3], 7 mm; in [15], 6 mm; in assay [16], 7 mm; in assay [22], 12 mm. The same compound displayed an inhibition in assay [4] of 81%. Further, the zone of inhibition at 40 µg/disc in assay [5] and in [18] was 2 mm each time. Moreover, the result in assay [8], in assay [19] and in [21] was inactive. Also, the MIC in assay [9] was 40 µg/disc; in assay [10], 60 µg/disc; in assay [11], 40 µg/disc; in [14], 40 µg/disc; in [17], 40 µg/disc. The inhibition at 20 µg/mL in assay [12] was determined as 95%.
Turning to `COc1cc(-c2c(C#N)c(N)nc3c2C(=O)CCC3)cc(OC)c1OC`, the zone of inhibition at 60 µg/disc in assay [1] and in assay [20] was 2 mm in each case. In addition, the zone of inhibition at 100 µg/disc worked out at 7 mm in assay [2], 4 mm in assay [3], 7 mm in [15] and 4 mm in [16]. In assay [4], this compound returned an inhibition of 81%. Further, the outcome in assay [5], in assay [6], in [7], in assay [8], in assay [13] and in [18] was inactive. Further, in [22], the outcome was inactive. Also, the MIC worked out at 100 µg/disc in assay [9], 20 µg/disc in assay [11], 100 µg/disc in [14] and 20 µg/disc in [17]. For the same compound, the inhibition at 20 µg/mL in assay [12] worked out at 95%. Further, the zone of inhibition at 40 µg/disc in assay [19] and in [21] was 2 mm in each case.
For `N#Cc1c(N)nc2c(c1-c1ccc(Cl)cc1)C(=O)CCC2`, the zone of inhibition at 60 µg/disc in assay [1] came to 4 mm; in [6] it was 7 mm; in assay [7] it was 3 mm; in [13] it was 3 mm; in [20] it was 4 mm. Besides, the zone of inhibition at 100 µg/disc came to 5 mm in [2]; 7 mm in assay [3]; 5 mm in assay [15]; 7 mm in assay [16]; 10 mm in [22]. Moreover, the inhibition in [4] was 81%. The zone of inhibition at 40 µg/disc in assay [5] and in assay [18] was 2 mm in each case. Moreover, the outcome in [8], in [19] and in [21] was inactive. Besides, the MIC in [9] amounted to 40 µg/disc; in [10], 60 µg/disc; in assay [11], 60 µg/disc; in assay [14] it was 40 µg/disc; in assay [17], 60 µg/disc. In [12], this compound returned an inhibition at 20 µg/mL of 95%.
For `CC(=O)Nc1nc2c(c(-c3ccc(C)cc3)c1C#N)C(=O)CCC2`, the zone of inhibition at 60 µg/disc in [1], in assay [7], in [13] and in assay [20] was 3 mm in each case. Moreover, the zone of inhibition at 100 µg/disc was found to be 7 mm in [2], 5 mm in [3], 7 mm in assay [15] and 5 mm in assay [16]. The inhibition in assay [4] turned out to be 66%. The result in [5], in assay [6], in assay [8], in assay [18], in assay [19] and in [21] was inactive. Further, the outcome in assay [22] was inactive. Besides, the MIC in assay [9], in assay [11], in assay [14] and in assay [17] was 60 µg/disc throughout. This compound yielded an inhibition at 20 µg/mL in assay [12] of 90%.
For the compound `N#Cc1c(N)nc2c(c1-c1cccc(N3C(=O)C=CC3=O)c1)C(=O)CCC2`, the zone of inhibition at 60 µg/disc in assay [1] is 3 mm; in [7] it was 5 mm; in assay [13], 5 mm; in assay [20], 3 mm. Moreover, the zone of inhibition at 100 µg/disc in assay [2], in assay [3], in assay [15] and in assay [16] was 7 mm each time. The same compound gave an inhibition in assay [4] of 91%. Further, the zone of inhibition at 40 µg/disc in [5], in [18], in assay [19] and in assay [21] was 3 mm throughout. Also, the result in assay [6], in assay [8] and in assay [22] was inactive. Further, the MIC in assay [9], in [11], in assay [14] and in assay [17] was 40 µg/disc throughout. Also, in assay [12], the inhibition at 20 µg/mL was 95%.
